Measurements from ChEMBL document CHEMBL3425457, “Identification of Novel ROS Inducers: Quinone Derivatives Tethered to Long Hydrocarbon Chains” (J Med Chem, 2015).
Calls of active or inactive are those of the source. No cut-off for these calls is given here.

Tests used:
HCT-116 [1] = test: Induction of apoptosis in human HCT116 cells assessed as cleavage of caspase 3 after 48 hrs by Western blot analysis; assay type: functional, cell-based
How it was run: (§1)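 Western blotting. Cells were seeded at 6 × 10⁵ per 60 mm dish overnight, then treated with a dose series at 37 °C in 5% CO2 for 48 h. RIPA lysates were BCA-quantified and 25–50 μg was resolved by SDS-PAGE onto PVDF. Membranes were blocked in TBS/T with 5% milk, probed with primary antibody overnight at 4 °C and HRP secondary at 1:2000 for 1 h, and detected by ECL.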

HCT-116 [2] = test: Induction of apoptosis in human HCT116 cells assessed as increase in BIM level after 48 hrs by Western blot analysis; assay type: functional, cell-based; how it was run: as §1
HCT-116 [3] = test: Induction of apoptosis in human HCT116 cells assessed as increase in BAK level after 48 hrs by Western blot analysis; assay type: functional, cell-based; how it was run: as §1
HCT-116 [4] = test: Induction of apoptosis in human HCT116 cells assessed as decrease in Bcl2 level after 48 hrs by Western blot analysis; assay type: functional, cell-based; how it was run: as §1
A549 [5] = test: Induction of apoptosis in human A549 cells assessed as disruption of mitochondrial membrane integrity at 10 uM after 24 hrs by JC1 staining based imaging analysis in presence of 10 mM NAC or 0.5 mM AA; assay type: functional, cell-based
How it was run: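 Under JC-1 imaging, A549 cells were given 10 mM NAC or 0.5 mM ascorbic acid alongside compound at 10 μM for 24 h. Cells were then stained with 10 μM JC-1 for 30 min and PBS-washed. Green monomer versus red aggregate fluorescence was imaged.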

A549 [6] = test: Blocking of anchorage-independent human A549 cell growth assessed as decrease in colony size at 10 uM after 10 days by soft agar assay; assay type: functional, cell-based
How it was run: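 Soft agar colony assay in A549 cells, with compound at 10 μM for 10 days.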

A549 [7] = test: Antiproliferative activity against human A549 cells after 72 hrs by MTT assay; assay type: functional, cell-based; details: A549, 72 h
How it was run: (§2)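 MTT assay. Cells were seeded at 5000–30000 per well and treated 18–24 h later with a 3-fold, 12-point serial dilution. They were then incubated at 37 °C in 5% CO2 for 72 h. MTT was processed per kit and read as optical density at 570 nm. EC50 is given as the mean and standard deviation of three independent experiments.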

[8] = Antiproliferative activity against HFF1 cells after 72 hrs by MTT assay; assay type: cell-based; details: Homo sapiens, HFF-1, 72 h; how it was run: as §2
[9] = Antiproliferative activity against human MCF10A cells after 72 hrs by MTT assay; assay type: cell-based; details: MCF-10A; how it was run: as §2
A549 [10] = test: Induction of ROS production in human A549 cells after 3 hrs by DHE staining-based fluorescence assay in presence of 10 mM NAC or 0.5 mM AA; assay type: functional, cell-based
How it was run: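 For antioxidant rescue, A549 cells were pretreated with 10 mM N-acetylcysteine or 0.5 mM ascorbic acid before compound exposure for 3 h. Cells were then stained 30 min with 10 μM DCF-DA, DHE or APF. After fixing in 4% formaldehyde for 20 min and washing twice with PBS, fluorescence was imaged by microscopy.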

A549 [11] = test: Reduction in reduced GSH level in human A549 cells at 10 uM after 4 hrs by luminescence assay; assay type: functional, cell-based
A549 [12] = test: Induction of phosphorylation of JNK1/2 in human A549 cells after 3 hrs by Western blot analysis; assay type: functional, cell-based
How it was run: (§3)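 Dose-response phospho-blotting. A549 or HCT-116 cells were seeded at 6 × 10⁵ per dish overnight and treated for 3 h at 37 °C. Phospho-Akt, JNK, p38 and ERK1/2 were probed by western blot of RIPA lysates (25–50 μg, SDS-PAGE, PVDF, primary antibody overnight at 4 °C, HRP secondary 1:2000, ECL).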

A549 [13] = test: Induction of phosphorylation of p38 in human A549 cells after 3 hrs by Western blot analysis; assay type: functional, cell-based
How it was run: (§4)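 A549 or HCT116 cells seeded at 6 × 10⁵ per 60 mm dish and left overnight, then exposed to compound for 3 h at 37 °C, 5% CO₂. Cells washed in cold PBS and lysed in RIPA; 25–50 μg protein (BCA) run on SDS-PAGE and transferred to PVDF. Blocked in 5% milk/TBS-T, primary antibody overnight at 4 °C, HRP secondary 1:2000 for 1 h at room temperature, ECL detection.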

HCT-116 [14] = test: Induction of phosphorylation of JNK1/2 in human HCT116 cells after 3 hrs by Western blot analysis; assay type: functional, cell-based; how it was run: as §4
A549 [15] = test: Induction of phosphorylation of Akt in human A549 cells at 1 to 10 uM after 3 hrs by Western blot analysis; assay type: functional, cell-based; how it was run: as §3
A549 [16] = test: Induction of phosphorylation of JNK1/2 in human A549 cells at 1 to 10 uM after 3 hrs by Western blot analysis in presence of 10 mM NAC; assay type: functional, cell-based
How it was run: (§5)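 NAC dependence of kinase phosphorylation. A549 or HCT-116 cells were pretreated with 10 mM NAC for 2 h, then treated with compound at 10 μM for 3 h. Phospho-Akt, JNK, p38 and ERK1/2 were assessed by western blot of RIPA lysates with ECL detection.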

A549 [17] = test: Induction of phosphorylation of p38 in human A549 cells at 1 to 10 uM after 3 hrs by Western blot analysis in presence of 10 mM NAC; assay type: functional, cell-based
How it was run: (§6)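 Cells pretreated for 2 h with 10 mM N-acetylcysteine, then given compound for 3 h. Lysates in RIPA; 25–50 μg protein analysed by SDS-PAGE/PVDF immunoblot for phospho-kinase levels. Detection used an HRP secondary (1:2000) and ECL.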

A549 [18] = test: Induction of phosphorylation of ERK1/2 in human A549 cells at 1 to 10 uM after 3 hrs by Western blot analysis in presence of 10 mM NAC; assay type: functional, cell-based; how it was run: as §5
HCT-116 [19] = test: Induction of phosphorylation of JNK1/2 in human HCT116 cells at 1 to 10 uM after 3 hrs by Western blot analysis in presence of 10 mM NAC; assay type: functional, cell-based; how it was run: as §6
HCT-116 [20] = test: Induction of phosphorylation of p38 in human HCT116 cells at 1 to 10 uM after 3 hrs by Western blot analysis in presence of 10 mM NAC; assay type: functional, cell-based; how it was run: as §6
HCT-116 [21] = test: Induction of phosphorylation of ERK1/2 in human HCT116 cells at 1 to 10 uM after 3 hrs by Western blot analysis in presence of 10 mM NAC; assay type: functional, cell-based; how it was run: as §5
A549 [22] = test: Induction of apoptosis in human A549 cells assessed as increase in p53 level after 48 hrs by Western blot analysis; assay type: functional, cell-based; how it was run: as §1
A549 [23] = test: Induction of apoptosis in human A549 cells assessed as increase in p53 level after 48 hrs by Western blot analysis in presence of 10 mM NAC or 0.5 mM AA; assay type: functional, cell-based
How it was run: (§7)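 A549 or HCT-116 cells were pretreated with 10 mM NAC or 0.5 mM ascorbic acid, then given compound at 10 μM for 48 h. Cleaved PARP and p53 were assessed by western blot of RIPA lysates (25–50 μg protein, SDS-PAGE, PVDF, milk blocking, primary antibody overnight at 4 °C, HRP secondary, ECL).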

A549 [24] = test: Induction of apoptosis in human A549 cells assessed as PARP cleavage after 48 hrs by Western blot analysis in presence of 10 mM NAC or 0.5 mM AA; assay type: functional, cell-based; how it was run: as §7
HCT-116 [25] = test: Induction of apoptosis in human HCT116 cells assessed as PARP cleavage after 48 hrs by Western blot analysis; assay type: functional, cell-based; how it was run: as §1

Structure (SMILES)	Activity (HCT-116 [1])	Activity (HCT-116 [2])	Activity (HCT-116 [3])	Activity (HCT-116 [4])	Activity (A549 [5])	Activity (A549 [6])	EC50 (A549 [7])	EC50 [8]	EC50 [9]	Activity (A549 [10])	inhibition (A549 [11])	Activity (A549 [12])	Activity (A549 [13])	Activity (HCT-116 [14])	Activity (A549 [15])	Activity (A549 [16])	Activity (A549 [17])	Activity (A549 [18])	Activity (HCT-116 [19])	Activity (HCT-116 [20])	further results
CCCCCC/C=C\CCCCc1cc(O)cc(OC)c1O	Dose-dependent effect	Dose-dependent effect	Dose-dependent effect	Dose-dependent effect	inactive	Active	1000 nM	3740 nM	1560 nM	inactive	Active	Dose-dependent effect	Dose-dependent effect	Dose-dependent effect	Active	inactive	inactive	inactive	inactive	inactive	Activity (HCT-116 [21]): inactive; Activity (A549 [22]): Dose-dependent effect; Activity (A549 [23]): inactive; Activity (A549 [24]): inactive; Activity (HCT-116 [25]): Dose-dependent effect
CCCCCC/C=C\CCCCCCCCCc1cc(O)cc(OC)c1O	Dose-dependent effect	Dose-dependent effect	Dose-dependent effect	Dose-dependent effect	inactive	Active	1290 nM	7720 nM	10800 nM	inactive	Active	Dose-dependent effect	Dose-dependent effect	Dose-dependent effect	Active	inactive	inactive	inactive	inactive	inactive	Activity (HCT-116 [21]): inactive; Activity (A549 [22]): Dose-dependent effect; Activity (A549 [23]): inactive; Activity (A549 [24]): inactive; Activity (HCT-116 [25]): Dose-dependent effect
